# Results collected from several papers.
# Lines come from different studies, so protocols differ.
# gag-pol reverse transcriptase: Gag-Pol polyprotein, reverse transcriptase (gag-pol, Human immunodeficiency virus 1, UniProt P03366)
# CA1: Carbonic anhydrase 1 (CA1, Homo sapiens, UniProt P00915)
# SLC18A2: Synaptic vesicular amine transporter (SLC18A2, Homo sapiens, UniProt Q05940)
# LATS1: Serine/threonine-protein kinase LATS1 (LATS1, Homo sapiens, UniProt O95835)
SMILES,target,effect on,action,technique,pH,notes,IC50 [µM]
CCCCCCNc1c2c([nH]c(=O)c1C(=O)OCC)CCC2,gag-pol reverse transcriptase,enzyme activity,inhibitor,,,,> 100
CC(C)[C@H](N)C(=O)OCCOCn1cnc2c(=O)[nH]c(N)nc21,CA1,enzyme activity,inhibitor,absorbance,pH 7.4,,12.8
COc1cc2nc(N3CCN(C(=O)c4ccco4)[C@H]4CCCC[C@H]43)nc(N)c2cc1OC (racemic),SLC18A2,transporter uptake,inhibitor,,,,0.146
Cc1cc(-c2ccnc3[nH]cc(F)c23)cc(F)c1[C@@]1(O)[C@H](C)CNC[C@@H]1C,LATS1,target engagement in cells,,BRET,,,0.027
CCOC(=O)c1c(NCCCO)c2c([nH]c1=O)CCC2,gag-pol reverse transcriptase,enzyme activity,inhibitor,,,,> 100
CC(C)=CCC/C(C)=C/CC/C(C)=C/Cc1c(O)cc(C)c(C(=O)O)c1O,"Sodium channel protein type 2 subunit alpha (SCN2A, Homo sapiens, UniProt Q99250)",ion current,inhibitor,patch clamp,,,1.61
CNC(=O)c1ccccc1Sc1ccc2c(/C=C/c3ccccn3)n[nH]c2c1,SLC18A2,transporter uptake,inhibitor,,,,8.2
Cc1cc(-c2ccnc3[nH]cc(F)c23)cc(F)c1[C@@]1(O)[C@H](C)CN(C2CCS(=O)(=O)CC2)C[C@@H]1C,LATS1,target engagement in cells,,BRET,,,0.136
Cc1ccc(C(=O)Nc2ccc(CN3CCN(C)CC3)c(C(F)(F)F)c2)cc1C#Cc1cnc2cccnn12,SLC18A2,transporter uptake,inhibitor,radiometric,,cell membranes,0.7
C[C@@H]1CC[C@@]2(OC1)O[C@H]1C[C@H]3[C@@H]4CC[C@H]5C[C@@H](O)CC[C@]5(C)[C@H]4CC(=O)[C@]3(C)[C@H]1[C@@H]2C,"UDP-glucuronosyltransferase 1A4 (UGT1A4, Homo sapiens, UniProt P22310)",enzyme activity,inhibitor,,,,2.3
COc1cc(C)c(/C=C/C(C)=C/C=C/C(C)=C/C(=O)O)c(C)c1C,CA1,enzyme activity,inhibitor,absorbance,pH 7.4,,11.3
Cc1cc(-c2ccnc3[nH]cc(F)c23)cc(F)c1[C@@]1(O)[C@H](C)CN(C2COC2)C[C@@H]1C,LATS1,target engagement in cells,,BRET,,,0.058
C=CCc1ccccc1OCC(O)CNC(C)C (stereo not shown),SLC18A2,transporter uptake,inhibitor,,,,7.7
CN(C/C=C/C#CC(C)(C)C)Cc1cccc2ccccc12,CA1,enzyme activity,inhibitor,absorbance,pH 7.4,,30.3
OC1CCN(c2ccc(/C=N/NC(=S)Nc3ccc(Cl)cc3)cc2)CC1,"Carbonic anhydrase 2 (CA2, Homo sapiens, UniProt P00918)",enzyme activity,inhibitor,absorbance,,,0.378
CN1CCC(=C2c3ccccc3CC(=O)c3sccc32)CC1,CA1,enzyme activity,inhibitor,absorbance,pH 7.4,,10.3
CCc1nn(CCCN2CCN(c3cccc(Cl)c3)CC2)c(=O)n1CCOc1ccccc1,SLC18A2,transporter uptake,inhibitor,radiometric,,cell membranes,0.667
Clc1ccc(C2(c3ccc(-c4ccnc5[nH]ccc45)cc3)CCNCC2)cc1,LATS1,target engagement in cells,,BRET,,,2.23
OCCOCCN1CCN(C(c2ccccc2)c2ccc(Cl)cc2)CC1 (stereo not shown),CA1,enzyme activity,inhibitor,absorbance,pH 7.4,,15.1
NC(=O)c1nnn(Cc2cc(Cl)c(C(=O)c3ccc(Cl)cc3)c(Cl)c2)c1N,"5-hydroxytryptamine receptor 3A (HTR3A, Homo sapiens, UniProt P46098)",ion current,,,,,4.35
CCCCCNc1c2c([nH]c(=O)c1C(=O)OCC)CCC2,gag-pol reverse transcriptase,enzyme activity,inhibitor,,,,> 100
OC1(c2ccc(-c3ccnc4[nH]cc(F)c34)cc2)CCNCC1,LATS1,target engagement in cells,,BRET,,,17.1
